# TRPC4 agonist: TRPC4 (mouse) channel activation; B-score at 10 µM; HEK293 TRPC4beta/mu-opioid, Fluo4 calcium fluorescence; active compounds read high; actives 0.49% (n = 310,000); Q9QUQ5; AID 2237;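 active means B-score above 5 SD of library B-scores, and initial fluorescence ratio not above library mean plus 5 SD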;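 further: positive B-score marks a calcium rise read as TRPC4 activation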
# Target sequence (Q9QUQ5 whole entry, looked up): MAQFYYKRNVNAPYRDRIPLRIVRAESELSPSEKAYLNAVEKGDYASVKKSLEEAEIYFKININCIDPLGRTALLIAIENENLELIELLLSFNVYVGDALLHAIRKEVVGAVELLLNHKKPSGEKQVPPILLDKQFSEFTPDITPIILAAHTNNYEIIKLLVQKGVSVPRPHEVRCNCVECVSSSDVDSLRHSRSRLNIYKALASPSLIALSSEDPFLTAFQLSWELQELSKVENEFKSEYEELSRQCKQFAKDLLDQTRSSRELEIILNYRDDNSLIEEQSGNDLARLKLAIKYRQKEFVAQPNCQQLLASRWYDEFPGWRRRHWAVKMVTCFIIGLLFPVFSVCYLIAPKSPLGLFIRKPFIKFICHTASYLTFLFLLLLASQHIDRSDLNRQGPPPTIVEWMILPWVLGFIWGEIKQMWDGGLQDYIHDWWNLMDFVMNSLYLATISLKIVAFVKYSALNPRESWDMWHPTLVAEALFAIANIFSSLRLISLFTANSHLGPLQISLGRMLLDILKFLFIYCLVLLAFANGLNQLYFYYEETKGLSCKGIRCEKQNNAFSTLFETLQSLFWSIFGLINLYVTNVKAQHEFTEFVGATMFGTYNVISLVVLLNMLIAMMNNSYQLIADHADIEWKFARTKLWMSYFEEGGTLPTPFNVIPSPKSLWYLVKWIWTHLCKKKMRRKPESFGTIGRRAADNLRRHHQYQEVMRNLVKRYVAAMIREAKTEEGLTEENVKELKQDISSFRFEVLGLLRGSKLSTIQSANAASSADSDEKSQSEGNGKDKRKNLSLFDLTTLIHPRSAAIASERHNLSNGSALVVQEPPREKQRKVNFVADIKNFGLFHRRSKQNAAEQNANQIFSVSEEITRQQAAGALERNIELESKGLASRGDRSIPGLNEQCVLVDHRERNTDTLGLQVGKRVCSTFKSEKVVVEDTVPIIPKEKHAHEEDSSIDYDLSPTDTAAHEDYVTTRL
#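 System – HEK293 cells stably co-expressing mouse TRPC4beta and mu-opioid receptor · Signal – Fluo4 calcium-sensitive dye fluorescence, kinetic, 1 Hz baseline · Benchmarks – buffer (low) and maximal DAMGO (high) · Read-out – B score of integrated fluorescence ratio per well · Incubation – dye loading 45 min room temperature, 110 s kinetic read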
# TRPC4 inh: inhibitors of mouse TRPC4 channel; HEK293 TRPC4beta/mu-opioid, DAMGO-evoked Fluo4 calcium flux; active compounds read low; Q9QUQ5; actives 0.39% (n = 300,000); B-score at 10 µM;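 active means B-score over 3 SD under the library average, no early fluorescence shift, positive overall ratio signal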
#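 Assay system – HEK293 line stably carrying TRPC4beta and mu-opioid receptor · Doses – single dose · Detection – Fluo4 calcium-dye fluorescence, kinetic read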
# TRPC4 potent: allosterically enhances the mouse TRPC4 cation channel | Q9QUQ5 | B-score at 10 µM | HEK293 TRPC4beta/mu-opioid, DAMGO EC20, Fluo-4 Ca2+ flux; active compounds read high | actives 0.42% (n = 310,000);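 active means B-score of calcium response area above 5 SD of library B-scores, with initial fluorescence ratio within 5 SD of library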;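 further: B-score of integrated fluorescence ratio over time as area under calcium response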
# TRPC6 act: activators of mouse TRPC6 channel; Q61143; AID 2550; HEK293-TRPC6 membrane potential dye fluorescence; active compounds read high; B-score at 10 µM; actives 0.13% (n = 310,000);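 active means B-score of the integrated fluorescence ratio above library mean plus 3 SD, and starting fluorescence ratio within library mean plus 5 SD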;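 further: higher score means more depolarization so channel activation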
# TRPC6 inh: inhibitors of mouse TRPC6 channel; actives 1.1% (n = 310,000); AID 2553; HEK293-TRPC6, membrane potential dye, ACh-evoked depolarization; active compounds read low; B-score at 10 µM;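 active means B-score under library mean minus 3 SD, initial fluorescence not abnormally high, positive integrated signal ratio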;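 further: B-score derived from integrated fluorescence ratio over the kinetic read; more negative B-score means stronger inhibition of depolarization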
# The depositor's hits bear a star; i = inactive. Most compounds without a hit are left out; they make up all but 2.3% or so of the library.
SMILES,TRPC4 agonist,TRPC4 inh,TRPC4 potent,TRPC6 act,TRPC6 inh
Clc1ccc(N=C2SCC3CCCCN23)cc1 (stereo not given),i,i,23*,i,i
Cc1ccc(NC(=O)CCC(=O)c2cc(C)sc2C)nc1,i,i,i,i,i
COc1ccc(CCN2CC(C(=O)NCc3nc4ccccc4n3C)CCC2=O)cc1 (stereo not given),i,i,i,i,i
CC(C)Cc1csc(NC(=O)c2ccc(Cl)cc2)c1C(=O)O,48*,i,i,i,i
COCCn1c(SCC(=O)N2CCc3ccccc3C2)nc2ccccc2c1=O,i,-5*,i,i,i
C=CCn1c(Oc2cccc(C)c2)nc2c1c(=O)n(C)c(=O)n2C,i,i,i,i,i
CN1C(=O)CSC1=NC12CC3CC(CC(C3)C1)C2,i,-6*,i,i,i
Cc1ccc(/C=N\NC(=O)C2COc3cc4ccccc4cc3O2)o1 (stereo not given),112*,i,i,i,i
COc1ccc(C(CNC(=O)c2cccc3cccnc23)N(C)C)cc1 (stereo not given),108*,-7*,i,i,i
CC1(C)NC(=O)N(CC(=O)OCC(=O)Nc2cc(S(=O)(=O)N3CCCCC3)ccc2Cl)C1=O,i,i,i,i,i
CCOC(=O)N1CCN(Cc2nc(-c3ccc(OC)cc3)no2)CC1,i,i,i,i,i
CN(CCc1ccccn1)C1CC(=O)N(c2ccc(Cl)cc2)C1=O (stereo not given),148*,i,i,i,i
N#CCSc1nnc2sc3ccccc3n12,i,i,i,i,i
CCOC(=O)C(CCCCCOc1ccc([N+](=O)[O-])cc1)C(=O)OCC,i,i,23*,i,i
O=C(/C=C/c1ccc(F)cc1)NC(=S)N1CCN(Cc2ccccc2)CC1,i,i,i,i,i
S=C(NCc1ccccc1)N1CCN(C2CCCCC2)CC1,76*,i,i,i,i
CC(C)c1nc(SCC(=O)Nc2ccc(C(=O)O)cc2)c2c3c(sc2n1)CCCC3,i,i,i,i,i
COc1ccc(CCn2c(=N)c(C(=O)NCC3CCCO3)cc3c(=O)n4ccccc4nc32)cc1OC (stereo not given),i,i,i,i,i
COc1ccc(-c2cc(C#N)nc(N3CCN(C)CC3)n2)cc1,i,i,i,i,i
CC(=O)Nc1ccc(C2(c3ccc(NC(C)=O)cc3)C(=O)Nc3ccccc32)cc1,58*,-7*,i,i,i
CCOCCCn1c(=N)c(C(=O)NCc2ccc3c(c2)OCO3)cc2c(=O)n3ccccc3nc21,i,i,i,i,-5.9*
COCC1CCN(C(=O)c2cc(COc3cc(C)c(Cl)c(C)c3)on2)C1 (stereo not given),i,i,i,i,i
Clc1ccc2nc(CN3CCCc4ccccc43)cn2c1,i,i,21*,i,i
COc1ccc(-n2c(=O)/c(=C\c3cccs3)s/c2=C(/C#N)C(=O)N2CCN(C)CC2)cc1,i,i,i,i,i
Cc1cc(C)nc(/N=C(\N)Nc2ccc(CC(=O)OC(C)C)cc2)n1,i,i,i,i,i
SMILES,TRPC4 agonist,TRPC4 inh,TRPC4 potent,TRPC6 act,TRPC6 inh
Clc1ccc2nc(N3CCNCC3)nc(-c3ccccc3)c2c1,102*,i,i,i,i
CN(C)C(CNC(=S)Nc1ccc(Cl)cc1)c1cccnc1 (stereo not given),86*,i,i,i,i
CCc1ccc(NC(=O)C(=O)NCc2ccccn2)cc1,i,i,i,i,i
Cn1cccc1/C=C1\Cc2ccccc2C1=O,i,i,i,i,i
Cc1cc(NC(=O)c2cnn3cccnc23)nn1CC(=O)Nc1cccnc1,51*,i,150*,i,i
Cc1ccc2[nH]c3c(=O)n(CC(=O)N4CC(C)CC(C)C4)ncc3c2c1 (stereo not given),i,i,i,i,i
CCN1CCN(c2ccc(S(=O)(=O)N3CCCCC3)cc2NC(=O)COc2ccc(F)cc2Cl)CC1,i,i,12*,i,i
CC(C)C1NC(C(=O)O)Cc2c1[nH]c1ccccc21 (stereo not given),i,-7*,i,i,i
CCOc1cc(C(=S)N2CCOCC2)ccc1OC(=O)c1cc(OC)c(OC)c(OC)c1,i,i,i,i,i
CCCN1CCC(NC(=O)Nc2ccccc2C(=O)OC)CC1,71*,i,i,i,i
CCOC(=O)c1sc(NC(=O)CSc2n[nH]c(-c3ccncc3)n2)c(C#N)c1C,i,i,i,i,i
COc1ccc(-c2c(NC(=O)c3ccco3)oc3c(C)cccc3c2=O)cc1,i,i,i,i,i
O=C(N/N=C/c1ccccn1)c1[nH]c2ccc([N+](=O)[O-])cc2c1-c1ccccc1,i,-6*,i,i,i
COc1ccc(-n2c(=S)[nH]c3cc(C(=O)NCCCN4CCOCC4)ccc3c2=O)cc1OC,i,i,i,i,i
NS(=O)(=O)c1ccc(CCN=C(NS(=O)(=O)c2cccs2)c2ccccc2)cc1,i,i,i,i,i
Cc1oc(-c2ccc(Cl)cc2)nc1CN1CCC(C(=O)NCc2cccs2)CC1,i,-6*,i,i,i
CCOC(=O)C1(CC2CC2)CCN(Cc2ccc(O)c(Cl)c2)CC1,75*,-7*,i,i,i
O=c1c(Cc2ccccc2)c(O)ccn1C1CCCCCCC1,i,i,i,i,i
C=CC#CC[N+]1(CC#Cc2ccccc2)CCOCC1,i,i,i,i,i
NC(=O)Cn1nnc(-c2ccccc2NC(=O)c2cnccn2)n1,i,i,i,i,i
CC(=O)Nc1ccccc1OCC(=O)c1cc(C)n(Cc2cccs2)c1C,72*,i,i,i,i
CCOC(=O)C(=O)Nc1ccc(OCc2ccccc2)cc1,i,i,i,i,i
CCOC(=O)C1(CCOc2ccccc2)CCN(Cc2ccc(NC(C)=O)cc2)CC1,83*,i,i,i,i
C=CCOC(=O)C1C(=O)CC(C)(O)C(C(=O)OCC=C)C1c1ccc(N(C)C)cc1 (stereo not given),i,i,i,i,i
CCOC(=O)c1c(C)nc2c(c1-c1cc(OC)ccc1OC)C(=O)CC(C)(C)C2,i,i,i,i,i
CC1CC(C)CN(CCCNC(=O)CCC(=O)N2CCOc3ccccc32)C1 (stereo not given),73*,i,i,i,i
CN(C(=O)COC(=O)c1ccc2c(=O)n3c(nc2c1)CCC3)C1CCS(=O)(=O)C1 (stereo not given),i,i,i,i,i
